{"data": "Measured values gathered from unrelated publications", "target": "5'-AMP-activated protein kinase catalytic subunit alpha-2 (PRKAA2, Homo sapiens, UniProt P54646)", "note": "Lines come from different studies, so protocols differ."}
{"Compound": "CN(C)c1nccc(-c2cnn3ncccc23)n1", "test": "binding", "conditions": "1 µM", "remaining binding": "100%"}
{"Compound": "CN(C)c1ncnc(-c2ccc3nc(Nc4cc(CN5CCN(C(=O)CC(F)(F)F)CC5)ccn4)[nH]c3c2)c1Cl", "test": "cell-free assay, competition with immobilised ligand", "conditions": "1 µM", "remaining binding": "100%"}
{"Compound": "F[C@@H]1CCN(c2nccc(-c3cnn4ncccc34)n2)C1", "test": "binding", "conditions": "1 µM", "remaining binding": "100%"}
{"Compound": "Nc1ncc2c(n1)-c1c([nH]c3ccc(C#CC4CC4)cc13)CCCC2", "test": "binding, competition with immobilised ligand", "conditions": "1 µM", "remaining binding": "85%"}
{"Compound": "COc1ncc2cc3ccccc3nc2c1C#N", "test": "cell-free assay, competition with immobilised ligand", "conditions": "5 µM", "remaining binding": "96%"}
{"Compound": "Cc1c(NC(=O)c2cc(C(N)=O)nc3cc(F)ccc23)c(C(F)(F)F)nn1Cc1ccc(C#N)cc1", "test": "cell-free assay, competition with immobilised ligand", "conditions": "1 µM", "remaining binding": "100%"}
{"Compound": "O=C(c1ccc(Nc2ncc(Cl)c(-c3ccc(Cl)s3)n2)cc1)N1CCC(N2CCCC2)CC1", "test": "binding, competition with immobilised ligand", "conditions": "1 µM", "remaining binding": "8.2%"}
{"Compound": "O=C(NS(=O)(=O)c1ccc(NCC2CCOCC2)c([N+](=O)[O-])c1)c1ccc(N2CCN(Cc3ccc(C(F)(F)F)cc3-c3ccc(Cl)cc3)CC2)cc1Oc1cnc2[nH]ccc2c1", "test": "cell-free assay, competition with immobilised ligand", "conditions": "1 µM", "remaining binding": "100%"}
{"Compound": "O=C(Nc1c[nH]nc1C(=O)NC1CCNCC1)c1cc(F)cc(F)c1", "test": "binding, competition with immobilised ligand", "conditions": "1 µM", "remaining binding": "100%"}
{"Compound": "COc1cnc(Nc2cccc(S(N)(=O)=O)c2)nc1N1CCN(c2ccccc2)CC1", "test": "binding, competition with immobilised ligand", "conditions": "1 µM", "remaining binding": "100%"}
{"Compound": "CN(C)c1nccc(-c2cnc3ncccn23)n1", "test": "binding", "conditions": "1 µM", "remaining binding": "80%"}
{"Compound": "Cc1c[nH]c2nccc(Oc3c(F)cc(Nc4cc(Cl)nc(N)n4)cc3F)c12", "test": "cell-free assay, competition with immobilised ligand", "conditions": "0.1 µM", "remaining binding": "89%"}
{"Compound": "CC1CCCN1c1nccc(-c2cnn3ncccc23)n1 (stereo not shown)", "test": "binding", "conditions": "1 µM", "remaining binding": "100%"}
{"Compound": "C[C@H](c1ccc(F)cc1)N(Cc1cccc(C(=O)O)c1)C(=O)c1cnc2ccccc2c1", "test": "cell-free assay, competition with immobilised ligand", "conditions": "1 µM", "remaining binding": "100%"}
{"Compound": "CN(c1nccc(-c2cnn3ncccc23)n1)C1CC1", "test": "binding", "conditions": "1 µM", "remaining binding": "100%"}
{"Compound": "COc1cnc(Nc2cccc(S(N)(=O)=O)c2)nc1N1CCN(c2ccccc2)C(=O)C1", "test": "binding, competition with immobilised ligand", "conditions": "1 µM", "remaining binding": "100%"}
{"Compound": "O=C(NCc1ncc(C(F)(F)F)cc1Cl)c1ccc2c(c1)C1(CCS(=O)(=O)CC1)[C@H](C1CC1)N2S(=O)(=O)c1ccc(F)cc1", "test": "cell-free assay, competition with immobilised ligand", "conditions": "1 µM", "remaining binding": "100%"}
{"Compound": "O=C(c1ccc(Nc2ncc(Cl)c(-c3cc4ccccc4s3)n2)cc1)N1CCC(N2CCCC2)CC1", "test": "binding, competition with immobilised ligand", "conditions": "1 µM", "remaining binding": "4%"}
{"Compound": "N[C@@H]1CCN(c2nccc(-c3cnn4ncccc34)n2)C1", "test": "binding", "conditions": "1 µM", "remaining binding": "98%"}
{"Compound": "CNC(=O)Nc1ccc2c(c1)[C@@]1(CC2)OC(=O)N(CC(=O)N(Cc2ccc(F)cc2)[C@@H](C)C(F)(F)F)C1=O", "test": "cell-free assay, competition with immobilised ligand", "conditions": "1 µM", "remaining binding": "57%"}
{"Compound": "C[C@H]1CCN(c2nccc(-c3cnn4ncccc34)n2)C1", "test": "binding", "conditions": "1 µM", "remaining binding": "84%"}
{"Compound": "O=C(NCCCN1CCOCC1)c1ccc(Nc2ncc(Cl)c(-c3ccc(Cl)s3)n2)cc1", "test": "binding, competition with immobilised ligand", "conditions": "1 µM", "remaining binding": "17%"}
